Active and inactive are the calls of the source. No cut-off for these calls is given here.
Legend:
Plasmodium falciparum [1] = test: Antimalarial activity against asexual stage of Plasmodium falciparum Dd2 infected in erythrocytes assessed as reduction in parasite growth incubated for 48 hrs under hypoxic condition by Hoechst 33342 staining based flow cytometry; assay type: functional, organism-based; conditions: Dd2, 48 h
How it was run: (§1)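 Asexual Dd2 and 3D7 parasites in erythrocytes; DNA content of infected cells measured by Hoechst 33342 staining and FACS. IC50 is the concentration giving 50% of the net fluorescence of untreated control cultures; mean ± SD of n = 3 separate determinations.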

Plasmodium falciparum [2] = test: Antimalarial activity against asexual stage of Plasmodium falciparum 3D7 infected in erythrocytes assessed as reduction in parasite growth incubated for 48 hrs under hypoxic condition by Hoechst 33342 staining based flow cytometry; assay type: functional, organism-based; conditions: 3D7, 48 h; how it was run: as §1
CHO-K1 = test: Cytotoxicity against CHOK1 cells assessed as reduction in cell viability incubated for 48 hrs by CellTiter 96 aqueous one solution assay; assay type: cell-based; conditions: Cricetulus griseus, CHO-K1, 48 h
How it was run: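 Cell growth measured by a tetrazolium dye assay. IC50 is the concentration reducing growth by 50% relative to untreated cultures; mean ± SD of n = 3 separate determinations.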

Plasmodium falciparum [3] = test: Antimalarial activity against asexual stage of Plasmodium falciparum NF54 assessed as reduction in parasite growth incubated for 96 hrs by SYBR Green I dye-based fluorescence assay; assay type: functional, organism-based; conditions: NF54, 96 h
How it was run: (§2)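 Asexual NF54, K1 and W2 parasites; proliferation read as SYBR Green I fluorescence. IC50 is the concentration giving 50% of the net SYBR Green I fluorescence of untreated control cultures; mean ± SEM of n = 3 independent biological replicates.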

Plasmodium falciparum [4] = test: Antimalarial activity against asexual stage of Plasmodium falciparum K1 assessed as reduction in parasite growth incubated for 96 hrs by SYBR Green I dye-based fluorescence assay; assay type: functional, organism-based; conditions: K1, 96 h; how it was run: as §2
Plasmodium falciparum [5] = test: Antimalarial activity against asexual stage of Plasmodium falciparum W2 assessed as reduction in parasite growth incubated for 96 hrs by SYBR Green I dye-based fluorescence assay; assay type: functional, organism-based; conditions: W2, 96 h
Plasmodium falciparum [6] = test: Antimalarial activity against Plasmodium falciparum NF54 early gametocytes transfected with luciferase gene incubated for 48 hrs by luciferase reporter gene assay; assay type: functional, organism-based; conditions: NF54, 48 h
How it was run: (§3)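 Gametocytes of NF54-Pfs16-GFP-Luc, early (>95% stage II/III) or late (>90% stage IV/V); luciferase read-out. IC50 is the concentration giving 50% reduction of luminescence; mean ± SEM of n = 3 independent biological replicates.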

Plasmodium falciparum [7] = test: Antimalarial activity against Plasmodium falciparum NF54 late gametocytes transfected with luciferase gene incubated for 48 hrs by luciferase reporter gene assay; assay type: functional, organism-based; conditions: NF54, 48 h; how it was run: as §3
[8] = Solubility of compound at pH 7.4 measured after 24 hrs; assay type: physicochemical; conditions: buffer
How it was run: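 Water solubility measured at pH 7.4.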

[9] = Effective permeability of compound at pH 7.4 measured after 16 hrs PAMPA; assay type: ADME; conditions: pH 7.4, 16 h
[10] = Stability in rat liver microsomes incubated for 45 mins in presence of NADPH by chromatographic analysis; assay type: ADME, Microsome; conditions: 0.75 h
[11] = Half life in C57BL/6 mouse at 2 mg/kg, iv measured upto 24 hrs by LCMS analysis; assay type: ADME, organism-based; conditions: in vivo
[12] = Volume of distribution in C57BL/6 mouse at 2 mg/kg, iv measured upto 24 hrs by LCMS analysis; assay type: ADME, organism-based; conditions: in vivo
[13] = AUC (0 to last) at steady state in C57BL/6 mouse at 2 mg/kg, iv measured upto […] by LCMS analysis; assay type: ADME, organism-based; design: dose 2 mg/kg, time 0 - last, route intravenous; conditions: in vivo
[14] = Half life in C57BL/6 mouse at 20 mg/kg, po measured upto 24 hrs by LCMS analysis; assay type: ADME, organism-based; conditions: in vivo
[15] = Cmax in C57BL/6 mouse at 20 mg/kg, po measured upto 24 hrs by LCMS analysis; assay type: ADME, organism-based; design: dose 20 mg/kg, route oral; conditions: in vivo
[16] = Tmax in C57BL/6 mouse at 20 mg/kg, po measured upto 24 hrs by LCMS analysis; assay type: ADME, organism-based; conditions: in vivo
[17] = AUC (0 to last) in C57BL/6 mouse at 20 mg/kg, po measured upto 24 hrs by LCMS analysis; assay type: ADME, organism-based; design: dose 20 mg/kg, time 0 - last, route oral; conditions: in vivo
[18] = Oral bioavailability in C57BL/6 mouse at 20 mg/kg measured upto 24 hrs by LCMS analysis; assay type: ADME, organism-based; conditions: in vivo
[19] = Toxicity in C57BL/6 mouse assessed as distress effect at 20 mg/kg, po observed upto 24 hrs; assay type: organism-based; conditions: in vivo
How it was run: (§4)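 Male C57BL6 mice given one dose, 2 mg/kg iv or 20 mg/kg oral (n=3 per route), checked for signs of distress 24 h after dosing.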

[20] = Toxicity in C57BL/6 mouse assessed as distress effect at 2 mg/kg, iv observed upto 24 hrs; assay type: organism-based; conditions: in vivo; how it was run: as §4
Plasmodium falciparum [21] = test: Antimalarial activity against Plasmodium falciparum 3D7 infected in orally dosed NOD-SCID IL-2Ry deficient mouse assessed as reduction in parasitemia administered on day 3 to 6 and measured on day 7 by TER-119-PE and SYTO-19 dye based flow cytometry; assay type: functional; conditions: 3D7, po
How it was run: (§5)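 Humanized mouse infected with P. falciparum Pf3D7 0087/N9; oral dosing on Days 3–6 at 5 dose levels spanning 1–50 mg/kg. Parasitemia measured each treatment day and on Day 7. ED90 from non-linear fit of log Day-7 parasitemia against oral dose, relative to untreated controls.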

Plasmodium falciparum [22] = test: Antimalarial activity against Plasmodium falciparum NF54 incubated for 48 hrs by [3H]-hypoxanthine incorporation assay; assay type: functional, organism-based
Plasmodium falciparum [23] = test: Antimalarial activity against Plasmodium falciparum K1 incubated for 48 hrs by [3H]-hypoxanthine incorporation assay; assay type: functional, organism-based
Plasmodium falciparum [24] = test: Antimalarial activity against Plasmodium falciparum TM90C2B incubated for 48 hrs by [3H]-hypoxanthine incorporation assay; assay type: functional, organism-based
[25] = Toxicity in C57BL/6 mouse at 20 mg/kg, po; assay type: organism-based; conditions: in vivo; how it was run: as §4
[26] = Toxicity in C57BL/6 mouse at 2 mg/kg, iv; assay type: organism-based; conditions: in vivo; how it was run: as §4
[27] = Time at which plasma concentration stays above in vitro IC50 for asexual stage of Plasmodium falciparum 3D7 infected in erythrocytes in C57BL/6 mouse at 20 mg/kg, po; assay type: ADME, organism-based; conditions: in vivo
Plasmodium falciparum [28] = test: Antimalarial activity against Plasmodium falciparum 3D7 infected in NOD-SCID IL-2Ry deficient mouse assessed as reduction in parasitemia at 50 mg/kg, po administered on day 3 to 6 and measured on day 7 by TER-119-PE and SYTO-19 dye based flow cytometry; assay type: functional, organism-based; how it was run: as §5
[29] = Redox cycling activity of the compound […] measured after 45 mins by phenol red reagent based horseradish peroxidase coupled assay
How it was run: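 Redox cycling EC50 determined by the phenol red horseradish peroxidase assay.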

**Q.** For Cc1n(C(C)C)c2c([n+]1C(C)C)C(=O)c1ccccc1C2=O.[Br-], which IC50 (Plasmodium falciparum [1]) is on record?
**A.** Its IC50 is 4.7 nM.

**Q.** And the IC50 (Plasmodium falciparum [2])?
**A.** Its IC50 is 6.5 nM.

**Q.** And the IC50 (CHO-K1)?
**A.** The IC50 was 56700 nM.

**Q.** What about the IC50 (Plasmodium falciparum [3]) of the same compound?
**A.** Its IC50 is 1.43 nM.

**Q.** What about the IC50 (Plasmodium falciparum [4]) of the same compound?
**A.** Its IC50 is 2.5 nM.

**Q.** What about the IC50 (Plasmodium falciparum [5]) of the same compound?
**A.** Its IC50 is 2.18 nM.

**Q.** And the IC50 (Plasmodium falciparum [6])?
**A.** The IC50 was 72 nM.

**Q.** And the IC50 (Plasmodium falciparum [7])?
**A.** Its IC50 is 653 nM.

**Q.** What about the solubility at 24 h [8] of the same compound?
**A.** The solubility at 24 h was > 100 µM.

**Q.** And the Peff [9]?
**A.** Its Peff is “Impermeable”.

**Q.** And the Stability [10]?
**A.** Its Stability is “Stable”.

**Q.** What about the half-life [11] of the same compound?
**A.** Its half-life is 1.4 h.

**Q.** What about the Vd [12] of the same compound?
**A.** The Vd was 8.3 L/kg.

**Q.** And the AUClast [13]?
**A.** The AUClast was 130 µmol·min/L.

**Q.** And the half-life [14]?
**A.** The half-life was 11.3 h.

**Q.** And the Cmax [15]?
**A.** The Cmax was 0.337 µM.

**Q.** And the Tmax [16]?
**A.** The Tmax was 2 h.

**Q.** What about the AUClast [17] of the same compound?
**A.** Its AUClast is 69 µmol·min/L.

**Q.** What about the bioavailability [18] of the same compound?
**A.** Its bioavailability is 5%.

**Q.** What about the Activity [19] of the same compound?
**A.** Its Activity is “Non-Toxic”.

**Q.** What about the Activity [20] of the same compound?
**A.** Its Activity is “Non-Toxic”.

**Q.** What about the ED90 (Plasmodium falciparum [21]) of the same compound?
**A.** Its ED90 is 34 mg/kg.

**Q.** What about the IC50 (Plasmodium falciparum [22]) of the same compound?
**A.** The IC50 was 1 nM.

**Q.** And the IC50 (Plasmodium falciparum [23])?
**A.** Its IC50 is 1.9 nM.

**Q.** And the IC50 (Plasmodium falciparum [24])?
**A.** The IC50 was 1.6 nM.

**Q.** And the Activity [25]?
**A.** Its Activity is “Non-Toxic”.

**Q.** And the Activity [26]?
**A.** The Activity was “Non-Toxic”.

**Q.** What about the Time [27] of the same compound?
**A.** The Time was 24 h.

**Q.** What about the Activity (Plasmodium falciparum [28]) of the same compound?
**A.** The Activity was “inactive”.

**Q.** What about the Activity [29] of the same compound?
**A.** Its Activity is “Active”.

Reference: ChEMBL document CHEMBL4334542, “Antimalarial N 1,N 3-Dialkyldioxonaphthoimidazoliums: Synthesis, Biological Activity, and Structure-activity Relationships” (ACS Med Chem Lett, 2020)
